From PMC10633881 (ACS Omega, 2023)
Residues, ends and D or L forms follow the SMILES beside them. No end group written: not given here.

What was measured:
K562 cells [1] = assay: LDH leakage assay; type: cell-based, human; conditions: 10 μM peptide, 24 h, serum-free medium
Procedure, shortened: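 K562 cells were seeded in 96-well plates for 24 h, then incubated 24 h with peptide in serum-free medium using a kit. Plates were spun at 400g for 5 min. Supernatant was mixed with LDH detection solution and shaken 30 min at room temperature, then read at 490 nm. Untreated wells = no leakage; LDH-releasing reagent = 100% leakage.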

MCF-7 cells = assay: Cell viability, CCK-8 method; type: cell-based, human; conditions: 10 μM peptide, 24 h, CCK8
Procedure, shortened: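 MCF-7 cells (MEM, 10% FBS, 37 °C, 5% CO2) were seeded at 5×10^3 cells/well in 96-well plates. After 24 h, the medium was removed and replaced with MEM containing peptide. After 24 h at 37 °C, viability was read by CCK-8.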

K562 cells [2] = assay: Cell viability, CCK-8 method; type: cell-based, human; conditions: 10 μM peptide, 24 h, CCK8
Procedure, shortened: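 K562 cells (IMDM, 10% FBS, 37 °C, 5% CO2) were seeded at 5×10^3 cells/well in 96-well plates. After 24 h, IMDM containing peptide was added without removing the medium. After 24 h at 37 °C, viability was read by CCK-8.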

Serum stability assay = type: in vitro ADME; conditions: peptide solution (10 mM), 37 °C, supernatant analysed by RP-HPLC
[3] = test system: cancer cells and murine fibroblasts; conditions: read-out: antiproliferative activity IC50 values; against cancer cells and murine fibroblasts; cited from earlier work

CCCCCCCCCC(=O)N[C@@H](Cc1ccccc1)C(=O)N[C@H](C(=O)NCC(=O)N[C@H](C(=O)N[C@@H](CC(C)C)C(=O)N[C@H](C(=O)N1CCC[C@H]1C(=O)N[C@@H](CC(C)C)C(=O)N[C@@H](C)C(=O)N[C@@H](CC(C)C)C(=O)NCC(=O)N[C@@H](C)C(=O)N[C@@H](CC(C)C)C(=O)N[C@H](C(=O)N[C@@H](CCCCN)C(=O)N[C@@H](CC(C)C)C(=O)N[C@@H](Cc1ccccc1)C(=O)N[C@@H](CCCCN)C(N)=O)[C@@H](C)O)[C@@H](C)CC)[C@@H](C)O)[C@@H](C)CC [A-10] (HELM PEPTIDE1{[CCCCCCCCCC(=O)[*:2]].F.I.G.T.L.I.P.L.A.L.G.A.L.T.K.L.F.K.[am]}$$$$V2.0)
LDH leakage (cell membrane destruction) (K562 cells [1]): stronger than that of F1 | anticancer activity in the preliminary screening, compared with F1, MCF-7 cells (MCF-7 cells): strongest anticancer activity | anticancer activity in the preliminary screening, compared with F1, K562 cells (K562 cells [2]): strongest anticancer activity | peptide degraded after incubation in 10% serum for 1 h (Serum stability assay): hardly degraded

FIGTLIPLALGALTKLFK-NH2 [F1, Figainin 1, reference compound]
IC50 [3]: 10.5 to 13.7 µM | LDH leakage (cell membrane destruction) (K562 cells [1]): destroyed cell membranes
